# HTRA1 inh – HTRA1 serine protease inhibitors, primary screen, biochemical, fluorescence polarization, HTS; 340,000 compounds, 0.5% hits; recombinant HTRA1, FP-rhodamine activity-based probe; inhibition, % at 5.96 µM; Q92743; in the data active = inhibition above about 36%;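 also: 0% = enzyme with DMSO and 100% = wells lacking enzyme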
# SIAE inh – human SIAE inhibitors, primary screen, biochemical, fluorescence polarization, FP-Rh probe, 1536-well HTS; Sialate O-acetylesterase (Homo sapiens), Q9HAT2; SIAE FP-Rh probe binding; inhibition, % at 9.66 µM; 370,000 compounds, 0.69% hits;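 active = inhibition above a cutoff: mean of compounds within the control limits plus 3 SD of those, cut at about 17% in these data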;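 also: 0% = plate median of compound wells and 100% = probe without SIAE protein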
# TCR CD3 inh – inhibitors of human TCR-CD3 interaction, primary screen, biochemical, fluorescence, TAMRA-labeled TCR probe. 360,000 compounds, 0.37% hits. AID 651800, 2012. T-cell receptor (TCR). inhibition, % at 9.4 µM; in the data active = inhibition above about 19%;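 also: recombinant mutant TCR 2C K166C tagged with TAMRA read by polarization; 0% = receptor in buffer alone and 100% = receptor with positive control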
# PRMT1 inh – PRMT1 methyltransferase inhibitors, primary screen, biochemical, fluorescence polarization; Protein arginine N-methyltransferase 1 (Homo sapiens), Q99873; recombinant PRMT1, activity-based probe fluorescence polarization; inhibition, % at 2.79 µM; 370,000 compounds, 1.3% hits; AID 652257, 2013;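 active = inhibition above about 21% made by adding two undisclosed values, limit read from the data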
# Target sequence (Q99873 whole entry, looked up): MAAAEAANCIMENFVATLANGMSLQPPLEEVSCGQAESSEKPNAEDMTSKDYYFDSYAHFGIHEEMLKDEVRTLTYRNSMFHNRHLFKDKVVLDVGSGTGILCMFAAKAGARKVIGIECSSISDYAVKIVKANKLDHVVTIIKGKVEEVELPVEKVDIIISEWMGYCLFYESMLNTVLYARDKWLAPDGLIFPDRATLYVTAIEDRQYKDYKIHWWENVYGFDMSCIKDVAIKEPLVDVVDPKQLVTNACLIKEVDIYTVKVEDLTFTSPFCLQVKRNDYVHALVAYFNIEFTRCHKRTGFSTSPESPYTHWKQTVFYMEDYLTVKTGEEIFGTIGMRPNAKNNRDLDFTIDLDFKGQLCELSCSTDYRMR
# mABHD4 FP – ABHD4 inhibitors, primary screen, biochemical, fluorescence polarization, mouse; (Lyso)-N-acylphosphatidylethanolamine lipase (Mus musculus), Q8VD66; purified mABHD4, FP-Rh probe fluorescence polarization; inhibition, % at 8.92 µM; 370,000 compounds, 0.54% hits;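 active = inhibition exceeding the mean over every tested compound plus 3 SD, cut at about 30% in these data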;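 also: 0% = plate median of compound wells and 100% = S159A mutant with DMSO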
#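 Doses – 8.92 µM, single dose · Material – wild-type mouse ABHD4 protein · Replication – single well per compound (singlicate) · Measure – percent inhibition of probe binding, normalized to plate controls · Schedule – 45 min compound pre-incubation plus 60 min probe step, 25 °C · Detection – fluorescence polarization with parallel and perpendicular emission, 525/598 nm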
# HTRA1 inh conf – HTRA1 protease inhibitors, retest, confirmation, biochemical, fluorescence polarization; shares compounds with HTRA1 inh; recombinant HTRA1, FP-rhodamine activity-based probe; inhibition, % at 5.96 µM; 1,600 compounds, 66% hits; AID 540248, 2011;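 active = mean inhibition over three repeats above a set limit taken from the earlier primary screen, cut at about 37% in these data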;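 also: 0% = HTRA1 with DMSO and 100% = wells lacking HTRA1; inhibitors block probe binding so polarization drops and inhibition rises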
# Active calls of the source: *; . = no result given. An excerpt weighted towards active compounds, which were near 2.6% of everything screened.
SMILES,HTRA1 inh,SIAE inh,TCR CD3 inh,PRMT1 inh,mABHD4 FP,HTRA1 inh conf
N#CC(c1nc2ccccc2nc1N1CCCC1)S(=O)(=O)c1ccccc1 (stereo unspecified),39.3*,6.4,5.8,9.3,6.4,5.3
O=S(=O)(Nc1cccnc1Cl)c1ccc(F)cc1,11.3,-1.8,1.1,-9.2,-6.0,.
CC[n+]1c(C)sc2cc(OC)ccc21,0.4,5.3,2.1,54.4*,6.4,.
C=Cn1c(C(=O)O)ccc1-c1ccc(CC)cc1,5.2,3.9,2.7,0.2,-3.5,.
O=C(NC(C(=O)N/N=C/c1c2ccccc2cc2ccccc12)c1n[nH]c(=O)c2ccccc12)c1ccccc1 (stereo unspecified),40.5*,-31.8,6.3,1.1,-16.1,-72.5
Cc1ccc(NC(=O)CSc2ncnc3ccccc23)cc1S(=O)(=O)N1CCCCC1,-23.2,-37.3,5.2,22.6*,-17.9,.
Nc1cccc(N2C(=O)c3cccc4c(N)ccc(c34)C2=O)c1,14.7,5.4,13.8,112.7*,19.2,.
Cc1nn(-c2ccccc2)c2c1C(c1ccco1)C(C#N)=C(N)O2 (stereo unspecified),3.5,6.2,3.5,3.5,13.1,.
CC(C)C(=O)OCC(=O)Nc1ccc(N=Nc2ccccc2)cc1,39.0*,1.9,-1.3,0.8,1.1,49.0*
N#C/C(=C\c1coc2ccc(O)cc2c1=O)C(=O)Nc1nc2ccccc2s1,-10.5,-8.4,-17.6,12.8,4.1,.
CCCCOC(=O)CCN1C(=O)/C(=C/c2ccccc2)SC1=S,.,-4.4,.,4.6,-3.8,.
Cc1ccc2ccc(C(Nc3cccc(C(F)(F)F)c3)c3cccnc3)c(O)c2n1 (stereo unspecified),54.2*,4.1,-1.4,5.5,3.9,60.7*
O=C(N/N=C/c1ccc([N+](=O)[O-])s1)c1cccc(Br)c1,44.9*,-1.8,3.8,-2.1,11.7,45.5*
CC(=O)c1cccc(NC(=O)CSC(=O)c2ccccc2)c1,0.7,-7.0,3.3,48.7*,-8.2,.
O=C(NC(c1ccc(Cl)cc1)c1cc(Cl)c2cccnc2c1O)c1cccnc1 (stereo unspecified),59.7*,1.2,-5.1,1.5,0.1,52.1*
C=CCCC1CN(Cc2ccc(OC)cc2)S(=O)(=O)c2c(NCc3cc(OC)c(OC)c(OC)c3)cccc2O1 (stereo unspecified),.,-0.4,-0.1,-2.7,-5.2,.
CS(=O)(=O)c1ccc(-c2sc3ccccc3c2C(=O)N2CCN(c3ccc(F)cc3)CC2)cc1,-11.4,1.2,0.3,-2.4,2.6,.
O=[N+]([O-])c1ccc(NCCCO)c(S(=O)(=O)N2CCOCC2)c1,3.4,-0.2,4.3,-0.1,0.7,.
CCc1cc(SC#N)ccc1N,-1.5,4.4,6.2,23.9*,6.7,.
CCN(C(=O)COC(=O)CCC(=O)c1ccccc1)c1c(N)n(Cc2ccccc2)c(=O)[nH]c1=O,2.1,25.8*,1.4,-2.1,-5.3,.
c1ccc(CSc2nnnn2-c2ccccc2)cc1,0.0,8.1,-1.2,-1.2,-7.0,.
Cc1cc(=O)oc2cc(OCC(=O)OCC(=O)Nc3ccccc3Br)ccc12,2.3,-9.2,-4.5,1.8,12.0,.
CCN(CC)CCn1c2ccccc2c(=O)c2c(O)ccc(O)c21,54.6*,12.4,16.5,7.0,32.9*,48.4*
Cc1ccc(CS(=O)Cc2ccc(C(=O)NC3CCCCC3)o2)cc1 (stereo unspecified),-6.0,2.5,-9.3,0.4,-8.2,.
O=C1c2ccccc2C(=O)N1S(=O)(=O)c1ccccc1,3.3,-2.2,3.6,-3.3,1.6,.
SMILES,HTRA1 inh,SIAE inh,TCR CD3 inh,PRMT1 inh,mABHD4 FP,HTRA1 inh conf
O=[N+]([O-])c1cc(F)c2cccnc2c1O,54.8*,9.4,0.6,3.1,16.1,48.4*
Cn1c(N/N=C/c2c[nH]c3ccccc23)nc2ccccc21,45.6*,10.6,2.0,-1.3,22.0,26.9
Cc1cccc(NC(=O)NNS(=O)(=O)c2ccc(F)cc2)c1,3.4,-1.5,3.2,-1.4,-1.5,.
CCCCn1c(N)c(N(CCC(C)C)C(=O)COC(=O)c2ccc3ccccc3c2)c(=O)[nH]c1=O,-4.8,0.1,6.3,-1.1,-1.1,.
CC(=O)Nc1ccc2c(O)cc(S(=O)(=O)O)cc2c1,4.6,11.3,-1.4,6.5,13.3,.
COC(=O)N(C)C[C@H]1OCc2cnnn2CCCC(=O)N([C@@H](C)CO)C[C@H]1C,1.7,11.2,-1.5,-1.1,5.7,.
CCC1CCCCN1C(=S)NC(=O)c1cccs1 (stereo unspecified),2.4,-2.6,6.0,1.1,2.2,.
Cc1ccccc1-c1ccc2c(c1)[C@@H]1C[C@H](N(C)C(=O)Nc3ccccc3)[C@H]([C@H](C)O)CN1CC2,.,-0.8,-3.6,3.4,-8.7,.
Brc1ccc(C=Nc2ccc(Nc3ccccc3)cc2)s1,72.6*,.,.,.,.,94.3*
Fc1ccc(C2=CC(c3ccco3)n3ncnc3N2)cc1 (stereo unspecified),0.4,.,.,.,.,.
C[C@@H]1CN([C@H](C)CO)C(=O)c2cc(NC(=O)Nc3ccc(C(F)(F)F)cc3)ccc2O[C@H]1CN(C)C(=O)Nc1ccc(F)cc1,-112.4,-157.5,7.6,0.9,-131.7,.
C[C@@H]1[C@H]2[C@@H]3CC[C@@H](C3)[C@H]2CN[C@H]1c1cn(Cc2ccccc2)c2ccccc12,-7.5,4.5,-0.2,-2.9,16.9,.
O=C(Nc1cccc(S(=O)(=O)Nc2ccccc2F)c1)c1ccco1,-4.1,-2.1,-6.7,6.7,-3.0,.
c1ccc(CN2CCC(=NNc3nc4ccccc4[nH]3)CC2)cc1,36.6*,5.8,0.4,2.2,26.0,15.4
C[C@@H](NS(=O)(=O)c1c(F)cccc1F)c1ccccc1,.,2.0,-7.7,0.8,3.5,.
C/C(=N\NC(=O)c1c[nH]c2ccccc12)c1ccc(C)o1,-0.7,-0.5,0.2,4.6,-15.7,.
CCN1CCc2c(sc(NC(=O)c3ccc(S(=O)(=O)N4CCOCC4)cc3)c2C(=O)OC)C1,38.0*,3.1,-6.8,-0.7,-3.5,28.3
CN1CCN(c2cc(N3CCN(C(=O)c4ccco4)CC3)c3c4c(onc24)-c2ccccc2C3=O)CC1,63.1*,.,.,.,.,.
Cc1c2cc[n+](CCN3CCCCC3)cc2c(C)c2c1[nH]c1ccc(O)cc12,41.4*,.,.,.,.,54.8*
Nc1ccc2c(c1)C(=O)C(=O)c1ccccc1-2,42.0*,4.6,-3.9,6.8,25.0,33.6
CCOC(=O)C1=C(C)NC(=S)NC1c1ccc(-c2cccc(Cl)c2C)o1 (stereo unspecified),-23.2,1.9,-0.9,21.6*,-2.2,.
CCCCn1c(/C=N/Nc2nc3ccccc3[nH]2)nc2ccccc21,41.0*,6.6,4.5,0.0,24.1,59.0*
